According to ChEMBL document CHEMBL2034910, “Synthesis, biological evaluation and 3D-QSAR studies of novel 4,5-dihydro-1H-pyrazole niacinamide derivatives as BRAF inhibitors” (Bioorg Med Chem, 2012):

Tests used:
[1] = Antiproliferative activity against human WM266.4 cells after 24 hrs by MTT assay; format: functional; conditions: WM 266-4, 24 h
Outline: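 WM266.5 (so in the source) melanoma cells in DMEM/10% FBS, 37 °C, 5% CO2; seeded 1000 cells/well and left 24 h to reattach. DMSO stocks (20 mM) serially diluted in medium to final 100 µM–0.005 µM. Exposure 24 h at 37 °C. Viability by MTT reduction, absorbance at 590 nm; GI50 calculated.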

[2] = Inhibition of mouse full length GST-tagged BRAF V600E mutant-mediated Mek1 phosphorylation preincubated for 1 hr prior to substrate addition measured after 25 mins by PAGE analysis
[3] = Acute oral toxicity in po dosed rat after 14 days; format: organism-based; conditions: in vivo
Outline: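 Single 5000 mg/kg dose given by oral gavage to ten healthy rats. Mortality, gross toxicity signs and behavioural changes were checked at least once daily for 14 days. Body weights were taken before dosing and on days 7 and 14.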

| IC50 [2] [µM] | pIC50 [2] | SMILES | GI50 [1] [µM] | LD50 at 336 h [3] [mg/kg] |
| --- | --- | --- | --- | --- |
| 4.58 | 5.339 | COc1ccc(C2=NN(C(=O)c3cncc(Br)c3)C(c3ccc(OC)cc3)C2)cc1 (stereo not drawn) | 7.56 |  |
| 7.56 | 5.121 | COc1ccc(C2=NN(C(=O)c3ccc(Cl)nc3)C(c3ccc(OC)cc3)C2)cc1 (stereo not drawn) | 6.45 |  |
| 5.14 | 5.289 | COc1ccc(C2=NN(C(=O)c3ccc(C)nc3Cl)C(c3ccc(OC)cc3)C2)cc1 (stereo not drawn) | 5.74 |  |
| 6.14 | 5.212 | COc1ccc(C2=NN(C(=O)c3cccnc3Cl)C(c3ccc(OC)cc3)C2)cc1 (stereo not drawn) | 4.35 |  |
| 3.42 | 5.466 | COc1ccc(C2=NN(C(=O)c3ccc(C)nc3)C(c3ccc(OC)cc3)C2)cc1 (stereo not drawn) | 4.93 |  |
| 0.38 | 6.42 | COc1ccc(C2=NN(C(=O)c3cncc(Br)c3)C(c3ccc(Cl)cc3)C2)cc1 (stereo not drawn) | 1.29 |  |
| 0.51 | 6.292 | COc1ccc(C2=NN(C(=O)c3ccc(Cl)nc3)C(c3ccc(Cl)cc3)C2)cc1 (stereo not drawn) | 1.45 |  |
| 0.58 | 6.237 | COc1ccc(C2=NN(C(=O)c3ccc(C)nc3Cl)C(c3ccc(Cl)cc3)C2)cc1 (stereo not drawn) | 1.44 |  |
| 0.47 | 6.328 | COc1ccc(C2=NN(C(=O)c3cccnc3Cl)C(c3ccc(Cl)cc3)C2)cc1 (stereo not drawn) | 0.78 |  |
| 3.51 | 5.455 | COc1ccc(C2=NN(C(=O)c3cncc(Br)c3)C(c3ccc(Br)cc3)C2)cc1 (stereo not drawn) | 5.63 |  |
| 6.89 | 5.162 | COc1ccc(C2=NN(C(=O)c3ccc(Cl)nc3)C(c3ccc(Br)cc3)C2)cc1 (stereo not drawn) | 7.13 |  |
| 6.76 | 5.17 | COc1ccc(C2=NN(C(=O)c3ccc(C)nc3Cl)C(c3ccc(Br)cc3)C2)cc1 (stereo not drawn) | 8.47 |  |
| 5.57 | 5.254 | COc1ccc(C2=NN(C(=O)c3cccnc3Cl)C(c3ccc(Br)cc3)C2)cc1 (stereo not drawn) | 3.05 |  |
| 4.23 | 5.373 | COc1ccc(C2=NN(C(=O)c3ccc(C)nc3)C(c3ccc(Br)cc3)C2)cc1 (stereo not drawn) | 4.28 |  |
| 4.27 | 5.272 | COc1ccc(C2=NN(C(=O)c3cncc(Br)c3)C(c3ccc(OCc4ccccc4)cc3)C2)cc1 (stereo not drawn) | 6.24 |  |
| 6.78 | 5.369 | COc1ccc(C2=NN(C(=O)c3ccc(Cl)nc3)C(c3ccc(OCc4ccccc4)cc3)C2)cc1 (stereo not drawn) | 10.6 |  |
| 3.01 | 5.521 | COc1ccc(C2=NN(C(=O)c3ccc(C)nc3Cl)C(c3ccc(OCc4ccccc4)cc3)C2)cc1 (stereo not drawn) | 10.5 |  |
| 6.49 | 5.188 | COc1ccc(C2=NN(C(=O)c3cccnc3Cl)C(c3ccc(OCc4ccccc4)cc3)C2)cc1 (stereo not drawn) | 9.15 |  |

| IC50 [2] [µM] | pIC50 [2] | SMILES | GI50 [1] [µM] | LD50 at 336 h [3] [mg/kg] |
| --- | --- | --- | --- | --- |
| 1.63 | 5.788 | COc1ccc(C2=NN(C(=O)c3ccc(C)nc3)C(c3ccc(OCc4ccccc4)cc3)C2)cc1 (stereo not drawn) | 7.95 |  |
| 7.61 | 5.119 | O=C(c1cncc(Br)c1)N1N=C(c2ccc(Cl)cc2)CC1c1ccc(OCc2ccccc2)cc1 (stereo not drawn) | 8.13 |  |
| 16.4 | 4.784 | O=C(c1ccc(Cl)nc1)N1N=C(c2ccc(Cl)cc2)CC1c1ccc(OCc2ccccc2)cc1 (stereo not drawn) | 13.2 |  |
| 12.9 | 4.89 | Cc1ccc(C(=O)N2N=C(c3ccc(Cl)cc3)CC2c2ccc(OCc3ccccc3)cc2)c(Cl)n1 (stereo not drawn) | 11.4 |  |
| 4.42 | 5.355 | O=C(c1cccnc1Cl)N1N=C(c2ccc(Cl)cc2)CC1c1ccc(OCc2ccccc2)cc1 (stereo not drawn) | 7.71 |  |
| 7.02 | 5.154 | Cc1ccc(C(=O)N2N=C(c3ccc(Cl)cc3)CC2c2ccc(OCc3ccccc3)cc2)cn1 (stereo not drawn) | 9.2 |  |
| 4.77 | 5.321 | O=C(c1cncc(Br)c1)N1N=C(c2ccc(Cl)cc2)CC1c1ccc(Cl)cc1 (stereo not drawn) | 6.09 |  |
| 7.16 | 5.145 | O=C(c1ccc(Cl)nc1)N1N=C(c2ccc(Cl)cc2)CC1c1ccc(Cl)cc1 (stereo not drawn) | 9.89 |  |
| 7.77 | 5.11 | Cc1ccc(C(=O)N2N=C(c3ccc(Cl)cc3)CC2c2ccc(Cl)cc2)c(Cl)n1 (stereo not drawn) | 8.87 |  |
| 2.12 | 5.672 | O=C(c1cccnc1Cl)N1N=C(c2ccc(Cl)cc2)CC1c1ccc(Cl)cc1 (stereo not drawn) | 3.58 |  |
| 3.58 | 5.446 | Cc1ccc(C(=O)N2N=C(c3ccc(Cl)cc3)CC2c2ccc(Cl)cc2)cn1 (stereo not drawn) | 3.79 |  |
| 7.82 | 5.107 | O=C(c1cncc(Br)c1)N1N=C(c2ccc(Cl)cc2)CC1c1ccc(Br)cc1 (stereo not drawn) | 8.01 |  |
| 7.34 | 5.134 | O=C(c1ccc(Cl)nc1)N1N=C(c2ccc(Cl)cc2)CC1c1ccc(Br)cc1 (stereo not drawn) | 9.87 |  |
| 7.35 | 5.134 | Cc1ccc(C(=O)N2N=C(c3ccc(Cl)cc3)CC2c2ccc(Br)cc2)c(Cl)n1 (stereo not drawn) | 10.8 |  |
| 8.67 | 5.062 | O=C(c1cccnc1Cl)N1N=C(c2ccc(Cl)cc2)CC1c1ccc(Br)cc1 (stereo not drawn) | 7.45 |  |
| 7.05 | 5.152 | Cc1ccc(C(=O)N2N=C(c3ccc(Cl)cc3)CC2c2ccc(Br)cc2)cn1 (stereo not drawn) | 7.65 |  |
| 0.06 |  | CNC(=O)c1cc(Oc2ccc(NC(=O)Nc3ccc(Cl)c(C(F)(F)F)c3)cc2)ccn1 [SORAFENIB] | 8.12 |  |

| SMILES | IC50 [2] [µM] | pIC50 [2] | GI50 [1] [µM] | LD50 at 336 h [3] [mg/kg] |
| --- | --- | --- | --- | --- |
| COc1ccc(C2=NN(C(=O)c3ccc(C)nc3)C(c3ccc(Cl)cc3)C2)cc1 (stereo not drawn) | 0.2 | 6.796 | 0.89 | > 5000 |
